The values that follow come from ChEMBL document CHEMBL4834414 (J Med Chem, 2021).

Structures are written as SMILES. Calls of active or inactive are those of the source. No cut-off for these calls is given here.

Experiment [1] concerns the target Gamma-aminobutyric acid receptor-associated protein-like 1 (Homo sapiens) (UniProt Q9H0R8). Put plainly: Binding affinity to human GABARAPL1 expressed in Escherichia coli T7 by single site binding model based isothermal titration calorimetry. The method in brief:
(§1)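 Human Atg8-family proteins (LC3A, LC3C, GABARAP, GABARAPL1, GABARAPL2) expressed with a modified Ub tag, equilibrated in 50 mM Na2HPO4, 100 mM NaCl, 5% DMSO, pH 7.0; ligand prepared in the same buffer. ITC at 25 °C: 0.4 mM ligand titrated into 0.020 mM protein in 21 injections. Kd from a nonlinear least-squares fit to a single-site binding model.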
In general terms: In ITC the heat of successive injections is recorded.

The target of experiment [2] is T1, Microtubule-associated protein 1 light chain 3 alpha (Homo sapiens, UniProt Q9H492). Description: Binding affinity to human LC3A expressed in Escherichia coli BL21-(DE3) by single site binding model based isothermal titration calorimetry. The method in brief:
as §1

Experiment [3] concerns the target Gamma-aminobutyric acid receptor-associated protein (Homo sapiens) (UniProt O95166). Put plainly: Binding affinity to human GABARAP expressed in Escherichia coli T7 by single site binding model based isothermal titration calorimetry. An outline of the steps:
as §1

Experiment [4] deals with Gamma-aminobutyric acid receptor-associated protein-like 2 (Homo sapiens) (UniProt P60520). Description: Binding affinity to human GABARAPL2 expressed in Escherichia coli T7 by single site binding model based isothermal titration calorimetry. An outline of the steps: as §1
In experiment [5] the target is Microtubule-associated protein 1 light chain 3 gamma (Homo sapiens) (UniProt Q9BXW4). Description: Binding affinity to human LC3C expressed in Escherichia coli BL21-(DE3) by single site binding model based isothermal titration calorimetry. The method in brief:
as §1

Experiment [6] has as its target T1, Microtubule-associated protein 1 light chain 3 alpha. Put plainly: Binding affinity to recombinant LC3A (unknown origin) assessed as shift of melting temperature by differential scanning fluorimetry. The method in brief:
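LC3A at 30 μM in HTRF buffer with 0.1% CHAPS, 2.5× SYPRO orange, 300 μM inhibitor and 1% DMSO, with a no-protein background. Heated 25.0 to 79.8 °C at 1 °C/min; excitation 490 nm, emission 570 nm. Tm taken as the first-derivative maximum; ΔTm against DMSO control. Triplicates in three independent experiments.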
(In DSF a fluorescence change marks the thermal transition of the protein.)

Experiment [7] shares this target. Description: Binding affinity to human LC3A expressed in Escherichia coli BL21-(DE3) by isothermal titration calorimetry. An outline of the steps: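 His-tagged LC3A from E. coli BL21(DE3), TEV-cleaved and purified by IMAC, reverse IMAC and SEC into HTRF buffer (25 mM HEPES pH 7.5, 150 mM KF, 10% glycerol, 5 mM DTT), plus 0.1% CHAPS and 1% DMSO. ITC at 25 °C, stirring 75 rpm: 80 μM protein; inhibitor at 500 μM or 1 mM. Injection settings optimized per compound; dilution heats checked by blank titrations.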

For experiment [8] the target is unchanged. Description: Displacement of sGFP-p62-LIR peptide from human N-terminal SNAP-fused LC3A by time-resolved FRET assay. An outline of the steps: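 HTRF displacement: 10 nM N-terminal SNAP-LC3A labeled with terbium cryptate (donor) and 1 μM p62-LIR-sGFP (acceptor), with compound at varying concentrations in 1% DMSO. Buffer 25 mM HEPES pH 7.5, 150 mM KF, 10% glycerol, 0.1% CHAPS, 5 mM DTT. Incubated 2 h at RT; excitation 340 nm, emission read at 520 and 620 nm. IC50 with SD; Ki calculated.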

Experiment [9] deals with T2, Microtubule-associated protein 1 light chain 3 beta (Homo sapiens, UniProt Q9GZQ8). Description: Displacement of sGFP-p62-LIR peptide from human N-terminal SNAP-fused LC3B by time-resolved FRET assay.
Experiment [10] addresses T2, Microtubule-associated protein 1 light chain 3 beta. Description: Binding affinity to human LC3B expressed in Escherichia coli BL21-(DE3) by isothermal titration calorimetry.
Experiment [11] shares this target.

Chain of Microtubule-associated protein 1 light chain 3 gamma (Homo sapiens) (Q9BXW4 whole entry): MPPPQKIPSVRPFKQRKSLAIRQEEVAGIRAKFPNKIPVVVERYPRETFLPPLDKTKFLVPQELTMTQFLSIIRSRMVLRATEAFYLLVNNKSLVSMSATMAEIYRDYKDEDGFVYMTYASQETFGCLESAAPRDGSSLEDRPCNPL
Chain of Gamma-aminobutyric acid receptor-associated protein (Homo sapiens) (O95166 whole entry): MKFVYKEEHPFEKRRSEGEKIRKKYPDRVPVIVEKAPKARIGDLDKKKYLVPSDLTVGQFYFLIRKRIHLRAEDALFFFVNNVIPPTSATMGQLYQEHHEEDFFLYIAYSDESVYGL
Chain of Gamma-aminobutyric acid receptor-associated protein-like 1 (Homo sapiens) (Q9H0R8 whole entry, looked up): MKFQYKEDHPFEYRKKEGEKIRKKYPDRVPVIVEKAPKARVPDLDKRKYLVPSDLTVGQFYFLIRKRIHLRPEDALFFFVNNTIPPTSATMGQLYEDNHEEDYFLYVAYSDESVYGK
Chain of Gamma-aminobutyric acid receptor-associated protein-like 2 (Homo sapiens) (P60520 whole entry): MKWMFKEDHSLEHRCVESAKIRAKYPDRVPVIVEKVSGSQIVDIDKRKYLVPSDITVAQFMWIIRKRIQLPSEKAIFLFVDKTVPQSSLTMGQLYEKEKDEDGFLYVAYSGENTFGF

As for `CO[C@@H]1[C@@H](OC(N)=O)[C@@H](O)[C@H](Oc2ccc3c(O)c(NC(=O)c4ccc(O)c(CC=C(C)C)c4)c(=O)oc3c2C)OC1(C)C`, the outcome in experiment [1], in experiment [3], in experiment [4] and in [5] was inactive. Moreover, in experiment [2], the result was Active.

A word on the ΔTm: it is the change in melting temperature against a reference sample. A word on the Kd: it is the free concentration of one partner at which half of the binding sites on the other are occupied at equilibrium, for simple one-to-one binding. High values mean a looser complex, low ones a tighter complex. One may read the IC50 as the concentration needed to halve the response being measured. Usually Ki stands for a measure of affinity in units of concentration, obtained from inhibition or displacement. As to `Cc1c(O)ccc2c(O)c(NC(=O)c3cccc(CCC(C)C)c3)c(=O)oc12`, the ΔTm in [6] is 0 °C. For the same molecule, binding in [7] was characterised by a dissociation constant (Kd) of 15.7 µM. Also, in experiment [8] (read-out: IC50), the IC50 was determined as 160 µM. The Ki in experiment [8] (read-out: Ki) worked out at 32.7 µM.

In the case of `CC(C)CCc1cccc(C(=O)Nc2c(O)c3ccc(O)cc3oc2=O)c1`, the ΔTm in experiment [6] worked out at 1.4 °C. This molecule also displayed a Kd in experiment [7] of 17.2 µM. In addition, the IC50 in experiment [8] (read-out: IC50) was 64.8 µM. For the same molecule, in [8] (read-out: Ki), the Ki was found to be 13.3 µM.

As to `CO[C@@H]1[C@@H](OC(N)=O)[C@@H](O)[C@H](Oc2ccc3c(O)c(NC(=O)c4ccc(O)c(CCC(C)C)c4)c(=O)oc3c2C)OC1(C)C`, the figures for the IC50 in [9] (read-out: IC50) and in experiment [8] (read-out: IC50) were 72.3 µM and 16 µM, respectively. The Ki in [9] (read-out: Ki) was determined as 8.1 µM; in experiment [8] (read-out: Ki), 3.3 µM. Besides, the Kd in experiment [10] was 11.4 µM; in experiment [7], 2.8 µM. The ΔTm in experiment [6] and in [11] was 5.6 °C throughout.

For the molecule `Cc1c(O)ccc2c(O)c(NC(=O)c3ccc(O)c(CCC(C)C)c3)c(=O)oc12`, the ΔTm in experiment [6] was 0.7 °C. This molecule registered a Kd in [7] of 14.2 µM. The IC50 in experiment [8] (read-out: IC50) turned out to be 119 µM. The Ki in experiment [8] (read-out: Ki) was 24.3 µM.

`CC(C)(C)OC(=O)NCC(=O)Nc1c(O)c2ccc(O)cc2oc1=O`: the IC50 result in [9] and in experiment [8] was “Not Active” each time. Also, the Ki entry in experiment [9] and in [8] was “Not Active” each time.

For `CC(C)CCc1cc(C(=O)Nc2c(O)c3ccc(O)cc3oc2=O)ccc1O`, in experiment [6], the ΔTm is 0.8 °C. In experiment [7], this molecule had a Kd of 27.5 µM. In experiment [8] (read-out: IC50), the IC50 is 128 µM. The Ki in experiment [8] (read-out: Ki) is 26.2 µM.

With `CC(C)CCc1cccc(C(=O)Nc2c(O)c3ccc(-c4coc5ccccc45)cc3oc2=O)c1`, in [9], the IC50 result is given as “Not Active” and the Ki result is “Not Active”. In experiment [8], the IC50 entry is reported as “Not Active” and the Ki result is “Not Active”.

In the case of `COc1cccc(C(=O)Nc2c(O)c3ccc(O)cc3oc2=O)c1`, the Ki result in [9] and in experiment [8] was “Not Active” each time.
